Test results as given in ChEMBL document CHEMBL1149914 (J Med Chem, 2008).
pKi: −log10 of the molar value.

Key:
[1] = target: Sodium-dependent serotonin transporter (Homo sapiens, UniProt P31645); assay: Displacement of [125I]RTI55 from SERT
How it was run: (§1)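 [125I]RTI-55 at 0.01 nM (s.a. 2200 Ci/mmol) competitive binding. Drugs and blocker in 55.2 mM sodium phosphate pH 7.4 with 1 mg/mL BSA. Radioligand in the same buffer with chymostatin 25 μg/mL, leupeptin 25 μg/mL, EDTA 100 μM and EGTA 100 μM. Triplicate incubation for 18–24 h at 4 °C (equilibrium), 1 mL final volume. Ki derived.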

[2] = Ratio of Ki for SERT to Ki for DAT
How it was run: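 SERT Ki divided by DAT Ki. Both come from [125I]RTI-55 (0.01 nM) binding in pH 7.4 sodium phosphate/BSA buffer with protease inhibitors, run in triplicate for 18–24 h at 4 °C.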

[3] = target: Sodium-dependent dopamine transporter (Homo sapiens, UniProt Q01959); assay: Displacement of [125I]RTI55 from DAT; how it was run: as §1
Sequence of Sodium-dependent dopamine transporter (Q01959 whole entry): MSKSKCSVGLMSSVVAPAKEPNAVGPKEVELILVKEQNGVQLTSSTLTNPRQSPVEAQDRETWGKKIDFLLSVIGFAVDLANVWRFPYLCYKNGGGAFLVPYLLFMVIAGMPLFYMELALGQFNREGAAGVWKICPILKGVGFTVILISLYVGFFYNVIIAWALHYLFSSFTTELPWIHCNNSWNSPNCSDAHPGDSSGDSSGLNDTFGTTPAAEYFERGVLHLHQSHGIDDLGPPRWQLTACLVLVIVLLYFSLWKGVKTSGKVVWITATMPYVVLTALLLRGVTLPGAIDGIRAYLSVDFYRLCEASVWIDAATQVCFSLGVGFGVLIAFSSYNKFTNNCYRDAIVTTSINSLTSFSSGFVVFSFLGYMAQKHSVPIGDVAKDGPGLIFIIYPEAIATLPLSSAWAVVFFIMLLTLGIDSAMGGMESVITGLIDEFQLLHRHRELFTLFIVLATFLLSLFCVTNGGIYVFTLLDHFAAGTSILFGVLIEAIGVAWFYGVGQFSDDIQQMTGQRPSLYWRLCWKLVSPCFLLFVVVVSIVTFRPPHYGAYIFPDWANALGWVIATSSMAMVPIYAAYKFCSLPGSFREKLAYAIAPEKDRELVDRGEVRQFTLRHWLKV

Sequence of Sodium-dependent serotonin transporter (P31645 whole entry): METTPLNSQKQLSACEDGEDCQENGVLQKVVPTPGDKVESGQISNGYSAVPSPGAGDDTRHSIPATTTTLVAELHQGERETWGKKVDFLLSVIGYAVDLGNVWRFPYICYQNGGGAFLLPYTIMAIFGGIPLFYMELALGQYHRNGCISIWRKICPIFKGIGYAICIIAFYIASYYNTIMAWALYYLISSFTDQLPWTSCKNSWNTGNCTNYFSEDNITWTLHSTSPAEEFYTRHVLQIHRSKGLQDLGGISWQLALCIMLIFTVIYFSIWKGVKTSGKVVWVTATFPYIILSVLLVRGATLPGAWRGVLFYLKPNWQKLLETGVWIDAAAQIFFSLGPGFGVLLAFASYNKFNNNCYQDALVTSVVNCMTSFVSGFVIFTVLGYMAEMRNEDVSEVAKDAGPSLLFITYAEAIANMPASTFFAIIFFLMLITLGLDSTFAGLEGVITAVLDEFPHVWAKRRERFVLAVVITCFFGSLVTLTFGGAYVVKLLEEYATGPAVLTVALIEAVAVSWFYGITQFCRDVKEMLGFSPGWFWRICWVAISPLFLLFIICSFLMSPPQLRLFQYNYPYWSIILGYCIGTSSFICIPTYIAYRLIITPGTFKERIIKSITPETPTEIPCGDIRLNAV

SMILES: N[C@H](Cc1ccccc1)CN1CCN(CCOC(c2ccc(F)cc2)c2ccc(F)cc2)CC1
- pKi [1]: 7.66
- Ratio Ki [2]: 1

SMILES: O[C@H](Cc1ccccc1)CN1CCN(CCOC(c2ccccc2)c2ccccc2)CC1
- pKi [3]: 7.60
- pKi [1]: 5.74
- Ratio Ki [2]: 72

SMILES: CC(Cc1ccccc1)CN1CCN(CCOC(c2ccc(F)cc2)c2ccc(F)cc2)CC1 (stereo in doubt; (+)-7) [listing 1 of 2 here]
- pKi [1]: 6.92

SMILES: C=C(Cc1ccccc1)CN1CCN(CCOC(c2ccccc2)c2ccccc2)CC1
- pKi [1]: 5.48
- Ratio Ki [2]: 8

SMILES: CC(O)(CCN1CCN(CCOC(c2ccc(F)cc2)c2ccc(F)cc2)CC1)c1ccccc1 (centres undefined)
- pKi [1]: 6.82
- Ratio Ki [2]: 39

SMILES: FC[C@H](Cc1ccccc1)N1CCN(CCOC(c2ccc(F)cc2)c2ccc(F)cc2)CC1
- pKi [1]: 6.96
- Ratio Ki [2]: 0.8

SMILES: O=C(Cc1ccccc1)CN1CCN(CCOC(c2ccc(F)cc2)c2ccc(F)cc2)CC1
- pKi [1]: 6.60
- Ratio Ki [2]: 38

SMILES: CO[C@H](Cc1ccccc1)CN1CCN(CCOC(c2ccc(F)cc2)c2ccc(F)cc2)CC1
- pKi [1]: 6.60
- Ratio Ki [2]: 9

SMILES: C=C(CCN1CCN(CCOC(c2ccccc2)c2ccccc2)CC1)c1ccccc1
- pKi [1]: 5.74
- Ratio Ki [2]: 59

SMILES: O[C@@H](Cc1ccccc1)CN1CCN(CCOC(c2ccc(F)cc2)c2ccc(F)cc2)CC1
- pKi [3]: 9.12
- pKi [1]: 6.64
- Ratio Ki [2]: 307

SMILES: O=C(CN1CCN(CCOC(c2ccccc2)c2ccccc2)CC1)c1ccccc1
- pKi [1]: 5.85
- Ratio Ki [2]: 3

SMILES: O=C(CN1CCN(CCOC(c2ccc(F)cc2)c2ccc(F)cc2)CC1)c1ccccc1
- pKi [1]: 7.06
- Ratio Ki [2]: 2

SMILES: Fc1ccc(C(OCCN2CCN(CCc3ccccc3)CC2)c2ccc(F)cc2)cc1
- pKi [3]: 8.10
- pKi [1]: 7.44
- Ratio Ki [2]: 5

SMILES: C=C(CCN1CCN(CCOC(c2ccc(F)cc2)c2ccc(F)cc2)CC1)c1ccccc1
- pKi [1]: 6.72
- Ratio Ki [2]: 11

SMILES: CC(Cc1ccccc1)CN1CCN(CCOC(c2ccc(F)cc2)c2ccc(F)cc2)CC1 (single isomer, unassigned; (-)) [listing 1 of 2 here]
- pKi [1]: 6.72

SMILES: CO[C@@H](Cc1ccccc1)CN1CCN(CCOC(c2ccc(F)cc2)c2ccc(F)cc2)CC1
- pKi [1]: 6.66
- Ratio Ki [2]: 8

SMILES: Fc1ccc(C(OCCN2CCN(C[C@H](F)Cc3ccccc3)CC2)c2ccc(F)cc2)cc1
- pKi [1]: 6.27
- Ratio Ki [2]: 25

SMILES: CC(Cc1ccccc1)CN1CCN(CCOC(c2ccc(F)cc2)c2ccc(F)cc2)CC1 (single isomer, unassigned; (-)) [listing 2 of 2 here]
- Ratio Ki [2]: 11

SMILES: Fc1ccc(C(OCCN2CCN(C[C@@H](F)Cc3ccccc3)CC2)c2ccc(F)cc2)cc1
- pKi [1]: 6.54
- Ratio Ki [2]: 109

SMILES: CC(O)(Cc1ccccc1)CN1CCN(CCOC(c2ccccc2)c2ccccc2)CC1 (centres undefined)
- pKi [1]: 5.70
- Ratio Ki [2]: 14

SMILES: FC[C@@H](Cc1ccccc1)N1CCN(CCOC(c2ccc(F)cc2)c2ccc(F)cc2)CC1
- pKi [1]: 6.72
- Ratio Ki [2]: 2

SMILES: O[C@H](Cc1ccccc1)CN1CCN(CCOC(c2ccc(F)cc2)c2ccc(F)cc2)CC1
- pKi [3]: 7.92
- pKi [1]: 6.80
- Ratio Ki [2]: 13

SMILES: O[C@@H](Cc1ccccc1)CN1CCN(CCOC(c2ccccc2)c2ccccc2)CC1
- pKi [3]: 8.64
- pKi [1]: 5.66
- Ratio Ki [2]: 957

SMILES: N[C@@H](Cc1ccccc1)CN1CCN(CCOC(c2ccc(F)cc2)c2ccc(F)cc2)CC1
- pKi [1]: 7.06
- Ratio Ki [2]: 2

SMILES: CC(O)(CCN1CCN(CCOC(c2ccccc2)c2ccccc2)CC1)c1ccccc1 (centres undefined)
- pKi [1]: 5.74
- Ratio Ki [2]: 254

SMILES: CC(O)(Cc1ccccc1)CN1CCN(CCOC(c2ccc(F)cc2)c2ccc(F)cc2)CC1 (centres undefined)
- pKi [1]: 6.51
- Ratio Ki [2]: 6

SMILES: O=C(Cc1ccccc1)CN1CCN(CCOC(c2ccccc2)c2ccccc2)CC1
- pKi [1]: 5.60
- Ratio Ki [2]: 250

SMILES: CC(Cc1ccccc1)CN1CCN(CCOC(c2ccc(F)cc2)c2ccc(F)cc2)CC1 (stereo in doubt; (+)-7) [listing 2 of 2 here]
- Ratio Ki [2]: 7

SMILES: C=C(Cc1ccccc1)CN1CCN(CCOC(c2ccc(F)cc2)c2ccc(F)cc2)CC1
- pKi [1]: 6.37
- Ratio Ki [2]: 4
